Measurements collected from several papers.
Target: Receptor-interacting serine/threonine-protein kinase 2 (RIPK2, Homo sapiens, UniProt O43353)

CNC(=O)[C@@H]1CC[C@@H](n2c(-c3ccc4cnccc4c3)nc3ccc(C(=O)NCc4cccc(C(N)=O)c4)cc32)C1  remaining binding (binding, competition with immobilised ligand; 1 µM): 100%
c1cncc(-c2cccc(Nc3nccc(NC4CCCCC4)n3)c2)c1  remaining binding (binding, competition with immobilised ligand; 10 µM): 39%
O=C(Nc1c[nH]nc1C(=O)NC1CCNCC1)c1cc(F)cc(F)c1  remaining binding (binding, competition with immobilised ligand; 1 µM): 53%
C[C@@H]1CN(c2cc(-c3nn(C)c4ccc(OC5(C)CC5)cc34)ncn2)C[C@H](C)O1  remaining binding (cell-free assay, competition with immobilised ligand; 1 µM): 100%
c1cnn2ncc(-c3ccnc(N4CCC45COC5)n3)c2c1  remaining binding (binding; 1 µM): 78%
Nc1cnc(N2CCc3cc(S(=O)(=O)Nc4c(F)cc(Cl)cc4F)cc(N4CCCC4=O)c32)nc1  remaining binding (cell-free assay, competition with immobilised ligand; 1 µM): 53%
N[C@H]1CCN(c2nccc(-c3cnn4ncccc34)n2)C1  remaining binding (binding; 1 µM): 100%
C=CC(=O)N1CCC(C(=O)NCC(=O)N2CCN(c3nc(-c4cnc(N)nc4C(F)F)nc(N4CCOCC4)n3)CC2)CC1  remaining binding (binding, competition with immobilised ligand; 1 µM): 100%
O=C(c1ccc(Nc2ncc(Cl)c(-c3cc4ccccc4s3)n2)cc1)N1CCC(N2CCCC2)CC1  remaining binding (binding, competition with immobilised ligand; 1 µM): 98%
CN(c1nccc(-c2cnn3ncccc23)n1)C1CC1  remaining binding (binding; 1 µM): 87%
O=C(NCCCN1CCOCC1)c1ccc(Nc2nccc(-c3cc4ccccc4s3)n2)cc1  remaining binding (binding, competition with immobilised ligand; 1 µM): 80%
C[C@H]1CCN(c2nccc(-c3cnn4ncccc34)n2)C1  remaining binding (binding; 1 µM): 95%
CN(C(=O)c1ccccc1)c1cc(N(C)c2ccc3c(c2)CCc2ccc(C(=O)NCCN4CCOCC4)cc2C3=O)ccc1F  remaining binding (cell-free assay, competition with immobilised ligand; 1 µM): 56%
CN(C)c1ncc(F)c(-c2cnn3ncccc23)n1  remaining binding (binding; 1 µM): 100%
CC(=O)C1=C(C)N(c2cccc(C(F)(F)F)c2)C(=O)N[C@@H]1c1ccc(C#N)nc1  remaining binding (cell-free assay, competition with immobilised ligand; 1 µM): 98.7%
Nc1ncc2c(n1)-c1c([nH]c3ccc(C#CC4CC4)cc13)CCCC2  remaining binding (binding, competition with immobilised ligand; 1 µM): 100%
O=C(NCc1ncc(C(F)(F)F)cc1Cl)c1ccc2c(c1)C1(CCS(=O)(=O)CC1)[C@H](C1CC1)N2S(=O)(=O)c1ccc(F)cc1  remaining binding (cell-free assay, competition with immobilised ligand; 1 µM): 100%
Cc1cnc(Nc2ccc(C(=O)N3CCC(N4CCCC4)CC3)cc2)nc1-c1cc2ccccc2s1  remaining binding (binding, competition with immobilised ligand; 1 µM): 81%
CO[C@H]1CC[C@H](CNc2ccc(S(=O)(=O)NC(=O)c3ccc(N4CCN(CC5=C(c6ccc(Cl)cc6)CC(C)(C)CC5)CC4)cc3Oc3cnc4[nH]ccc4c3)cc2[N+](=O)[O-])CC1  remaining binding (cell-free assay, competition with immobilised ligand; 1 µM): 85%
CN(C)c1nccc(-c2cnc3ncccn23)n1  remaining binding (binding; 1 µM): 98%
COc1cnc(Nc2cccc(S(N)(=O)=O)c2)nc1N1CCN(c2ccccc2)CC1  remaining binding (binding, competition with immobilised ligand; 1 µM): 100%
O=C(NC[C@@H]1[C@H]2CN(C(=O)OCc3cc(C(F)(F)F)cc(C(F)(F)F)c3)C[C@@H]12)c1ccc2[nH]nnc2c1  remaining binding (cell-free assay, competition with immobilised ligand; 1 µM): 64%
